Experimental data as given in ChEMBL document CHEMBL1770105, “Discovery and evaluation of pyrazolo[1,5-a]pyrimidines as neuropeptide Y1 receptor antagonists” (Bioorg Med Chem Lett, 2011).
Values belong to the molecule of their own block, whether it stands above or below them. Calls of active or inactive are those of the source. No cut-off for these calls is given here.

Assays:
[1] = target: T1, Neuropeptide Y receptor type 1 (Homo sapiens, UniProt P25929); assay: Displacement of [125I]-PYY from human recombinant NPY Y1 receptor overexpressed in membrane of Sf9 cells
T1 sequence (P25929 whole entry): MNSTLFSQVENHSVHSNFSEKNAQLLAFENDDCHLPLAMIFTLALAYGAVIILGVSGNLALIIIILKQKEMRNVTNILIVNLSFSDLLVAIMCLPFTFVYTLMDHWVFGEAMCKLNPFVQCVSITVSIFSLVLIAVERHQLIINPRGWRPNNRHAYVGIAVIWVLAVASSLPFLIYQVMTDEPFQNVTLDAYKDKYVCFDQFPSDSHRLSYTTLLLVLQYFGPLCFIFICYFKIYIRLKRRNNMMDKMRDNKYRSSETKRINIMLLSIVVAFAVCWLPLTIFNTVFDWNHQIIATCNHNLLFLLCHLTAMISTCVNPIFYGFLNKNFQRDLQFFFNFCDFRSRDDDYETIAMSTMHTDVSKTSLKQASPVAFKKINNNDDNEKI
Procedure, shortened: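 Human Y1 receptor: 125I-PYY displacement on Sf9 membranes overexpressing recombinant hY1R. Ki values are single determinations run in triplicate.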

[2] = Ratio of fraction unbound drug level in brain to plasma in Mdr1a/1b knockout mouse to FVB mouse at 5 mg.kg, sc after 0.5 hrs; format: ADME, organism-based
Procedure, shortened: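 Brain and plasma levels measured in Mdr1a/1b knockout and wild-type FVB mice 0.5 h after a 5 mg/kg sc dose. Brain/plasma ratios calculated from unbound fractions, measured by equilibrium dialysis of brain homogenate and plasma. Result expressed as knockout B/P over FVB B/P.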

[3] = target: T1, Neuropeptide Y receptor type 1; assay: Antagonist activity at NPY Y1 receptor in human SK-N-MC cells assessed as inhibition of NPY-induced calcium mobilization by FLIPR assay; format: functional, cell-based
Procedure, shortened: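 SK-N-MC neuroblastoma cells plated at 25,000/well 4 days ahead, loaded with Fluo-3 for 1 h in 5% CO2, washed and resuspended in assay buffer (5 mM KCl, 115 mM NaCl, 0.96 mM NaH2PO4, 1 mM MgSO4, 2 mM CaCl2, 5 mM D-glucose) containing test compound.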

[4] = Plasma clearance in Sprague-Dawley rat at 1 mg/kg, iv and 3 mg/kg, po; format: ADME, organism-based
Procedure, shortened: (§1)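 Overnight-fasted, jugular-vein-cannulated SD rats (water ad libitum) dosed by oral gavage (3 mg/kg in 0.5% methyl cellulose, 2 mL/kg, n = 2) or iv via the jugular vein (1.0 mg/kg in 50% PEG, 1 mL/kg, n = 2).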

[5] = Fraction unbound in Sprague-Dawley rat plasma at 1 mg/kg, iv and 3 mg/kg, po; format: ADME, organism-based
[6] = system: Rattus norvegicus; assay: Unbound plasma clearance in Sprague-Dawley rat 1 mg/kg, iv and 3 mg/kg, po; format: ADME, organism-based; details: in vivo
[7] = system: Rattus norvegicus; assay: Antihypertensive activity in Sprague-Dawley rat assessed as inhibition of NPY-induced increase in arterial pressure at 3 mg/kg, iv; format: functional; details: Artery
Procedure, shortened: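 Overnight-fasted SD rats anesthetized with inactin (100 mg/kg ip), tracheal and femoral arterial/venous cannulae, on a heated pad. Arterial pressure and heart rate recorded every 5 s. NPY given as iv bolus every 15 min. After the third NPY bolus, compound given iv at 3 mg/kg in saline (1 mL/kg), followed by three further NPY injections.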

[8] = Half life in Sprague-Dawley rat at 1 mg/kg, iv and 3 mg/kg, po; format: ADME, organism-based; details: in vivo; procedure, shortened: as §1
[9] = Oral bioavailability in Sprague-Dawley rat at 3 mg/kg; format: ADME, organism-based; details: in vivo; procedure, shortened: as §1
[10] = Ratio of fraction unbound drug level in brain to plasma in Sprague-Dawley rat; format: ADME, cell-free
Procedure, shortened: (§2)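 Brain-to-plasma ratios calculated from unbound fractions. Unbound fraction in brain homogenate and whole plasma of rats or mice measured by equilibrium dialysis.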

[11] = Ratio of fraction unbound drug level in brain to plasma in FVB mouse; format: ADME, cell-free; procedure, shortened: as §2
[12] = system: Rattus norvegicus; assay: Antiobesity activity in Sprague-Dawley rat assessed as reduction of NPY-induced food intake at 120 ug, icv after 4 hrs; format: functional, organism-based
Procedure, shortened: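 SD rats with icv cannulae, fed powdered chow ad libitum. Between 10 and 11 am in the light cycle, compound or propylene glycol vehicle co-infused icv with NPY in sterile water over 1 min. Food intake measured over the next 4 h. Crossover design, two treatments 2 days apart.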

[13] = system: Rattus norvegicus; assay: Antiobesity activity in overnight fasted Sprague-Dawley rat assessed as decrease in food intake at 40 mg/kg, po followed by food re-feeding after 2 hrs post compound dose measured upto 2 hrs post re-feeding relative to control; format: functional; design: scale not given: the % may be the effect or the level left
Procedure, shortened: (§3)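 SD rats housed singly with powdered chow and water, fasted overnight, then dosed po at 40 mg/kg or vehicle (0.5% methyl cellulose in water). Pre-weighed food returned 2 or 4 h post-dose. Intake recorded 2 and 4 h after food was restored, relative to vehicle controls.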

[14] = system: Rattus norvegicus; assay: Antiobesity activity in overnight fasted Sprague-Dawley rat assessed as decrease in food intake at 40 mg/kg, po followed by food re-feeding after 4 hrs post compound dose measured up to 2 to 4 hrs post re-feeding; format: functional, organism-based; design: dose 40 mg/kg; procedure, shortened: as §3
[15] = system: Rattus norvegicus; assay: Neurotoxicity in Sprague-Dawley rat assessed as change in locomotor activity at 40 mg/kg, po; format: toxicity, organism-based; design: dose 40 mg/kg, route oral; details: in vivo
[16] = system: Rattus norvegicus; assay: Antiobesity activity in Wistar rat assessed as decrease in nocturnal food intake at 40 mg/kg, po measured every 10 mins for 18 hrs post-dose; format: functional, organism-based; design: dose 40 mg/kg
Procedure, shortened: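 Wistar rats acclimated to a continuous food-intake monitoring system. Dosed po at 40 mg/kg or vehicle 30 min before the dark cycle. Intake logged every 10 min for 18 h post-dose. Compared with time-matched vehicle by two-tailed unpaired t-test.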

[17] = system: Rattus norvegicus; assay: Neurotoxicity in Wistar rat assessed as change in locomotor activity at 40 mg/kg, po; format: toxicity, organism-based; design: dose 40 mg/kg, route oral; details: in vivo
[18] = system: Plasma; assay: Unbound plasma concentration in Sprague-Dawley rat at 40 mg/kg, po after 2 hrs; format: ADME, organism-based; design: dose 40 mg/kg, route oral; details: in vivo
[19] = target: T2, Neuropeptide Y receptor type 2 (Homo sapiens, UniProt P49146); assay: Binding affinity to human NPY Y2 receptor
T2 sequence (P49146 whole entry): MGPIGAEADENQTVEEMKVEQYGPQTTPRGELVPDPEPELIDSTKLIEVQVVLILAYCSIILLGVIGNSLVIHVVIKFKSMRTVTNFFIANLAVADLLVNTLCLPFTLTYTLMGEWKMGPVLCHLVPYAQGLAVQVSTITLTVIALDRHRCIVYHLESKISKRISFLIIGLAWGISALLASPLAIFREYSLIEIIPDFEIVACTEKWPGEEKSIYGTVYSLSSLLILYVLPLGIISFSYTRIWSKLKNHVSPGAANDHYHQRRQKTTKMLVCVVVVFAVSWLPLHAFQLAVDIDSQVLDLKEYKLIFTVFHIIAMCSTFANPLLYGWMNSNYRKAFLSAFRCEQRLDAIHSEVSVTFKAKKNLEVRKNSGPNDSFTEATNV

[20] = target: T3, Neuropeptide Y receptor type 5 (Homo sapiens, UniProt Q15761); assay: Binding affinity to human NPY Y5 receptor
T3 sequence (Q15761 whole entry): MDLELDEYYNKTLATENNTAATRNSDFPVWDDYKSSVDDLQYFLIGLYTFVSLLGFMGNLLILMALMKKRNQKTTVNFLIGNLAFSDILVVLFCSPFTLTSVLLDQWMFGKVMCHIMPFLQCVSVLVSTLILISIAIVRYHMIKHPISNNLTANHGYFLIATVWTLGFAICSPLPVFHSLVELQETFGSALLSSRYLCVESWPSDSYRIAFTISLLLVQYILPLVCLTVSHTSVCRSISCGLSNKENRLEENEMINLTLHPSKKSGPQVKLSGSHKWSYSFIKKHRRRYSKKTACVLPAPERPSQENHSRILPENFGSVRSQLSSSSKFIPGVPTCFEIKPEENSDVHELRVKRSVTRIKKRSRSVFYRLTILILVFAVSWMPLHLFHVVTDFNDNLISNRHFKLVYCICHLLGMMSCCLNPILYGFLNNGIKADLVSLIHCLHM

[21] = target: T4, Corticotropin-releasing factor receptor 1 (Homo sapiens) (UniProt P34998); assay: Binding affinity to CRHR at 10 uM
T4 sequence (whole entry): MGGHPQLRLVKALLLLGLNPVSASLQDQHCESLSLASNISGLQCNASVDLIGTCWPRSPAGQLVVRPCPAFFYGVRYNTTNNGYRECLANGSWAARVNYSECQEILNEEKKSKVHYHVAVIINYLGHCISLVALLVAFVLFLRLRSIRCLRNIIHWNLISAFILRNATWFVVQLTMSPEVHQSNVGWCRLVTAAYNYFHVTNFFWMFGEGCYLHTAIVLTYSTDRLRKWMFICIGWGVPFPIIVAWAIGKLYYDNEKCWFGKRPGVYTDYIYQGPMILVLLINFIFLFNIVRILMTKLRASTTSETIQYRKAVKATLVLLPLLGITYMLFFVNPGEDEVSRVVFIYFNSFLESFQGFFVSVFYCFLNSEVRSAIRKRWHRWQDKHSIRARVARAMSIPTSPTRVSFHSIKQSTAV

[22] = system: Rattus norvegicus; assay: Antiobesity activity in overnight fasted Sprague-Dawley rat assessed as decrease in food intake at 40 mg/kg, po followed by food re-feeding after 2 hrs post compound dose measured up to 4 hrs post re-feeding relative to control; format: functional; design: scale not given: the % may be the effect or the level left; procedure, shortened: as §3
[23] = Drug level in Sprague-Dawley rat cerebral spinal fluid at 40 mg/kg, po after 2 hrs; format: ADME, organism-based; design: dose 40 mg/kg, route oral; details: cerebrospinal fluid, read-out: Drug uptake
Procedure, shortened: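 Rats dosed 40 mg/kg po were anesthetized with metofane at 2 h post-dose (n = 2). CSF drawn from the cisterna magna with a 26-gauge needle.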

[24] = Drug level in Sprague-Dawley rat brain interstitial fluid at 40 mg/kg, po after 2 hrs; format: ADME, organism-based; design: dose 40 mg/kg, route oral; details: read-out: Drug uptake
Procedure, shortened: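 Rats dosed 40 mg/kg po. Interstitial fluid collected at 2 h from the paraventricular nucleus with microdialysis probes.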

[25] = target: T5, Neuropeptide Y receptor type 1 (Rattus norvegicus, UniProt P21555); assay: Displacement of [125I]PYY from rat recombinant NPY Y1 receptor overexpressed in membrane of Sf9 cells
T5 sequence (P21555 whole entry): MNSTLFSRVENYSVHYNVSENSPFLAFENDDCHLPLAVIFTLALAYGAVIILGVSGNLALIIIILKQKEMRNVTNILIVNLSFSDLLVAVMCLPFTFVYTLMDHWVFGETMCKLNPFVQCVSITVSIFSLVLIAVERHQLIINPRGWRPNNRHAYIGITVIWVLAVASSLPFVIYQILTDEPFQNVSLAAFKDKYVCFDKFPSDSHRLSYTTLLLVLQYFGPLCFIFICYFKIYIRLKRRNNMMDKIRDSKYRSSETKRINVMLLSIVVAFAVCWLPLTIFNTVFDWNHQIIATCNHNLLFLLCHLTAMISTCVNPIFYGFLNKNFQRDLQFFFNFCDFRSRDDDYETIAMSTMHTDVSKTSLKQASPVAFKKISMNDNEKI

SMILES: COc1cc(Cl)c(-c2c(C)nn3c(NCCNC4CCCCC4F)cc(C)nc23)c(Cl)c1 (mixture of isomers)
Ki [1]: 5 nM
Knockout-to-FVB ratio of unbound brain/plasma ratio [2]: 8

SMILES: Cc1cc(C)c(-c2c(C)nn3c(NCCNC4CCCC4)cc(C)nc23)c(C)c1
Ki [1]: 21 nM

SMILES: COc1cc(Cl)c(-c2c(C)nn3c(NCCNC4CCOCC4)cc(C)nc23)c(Cl)c1
Ki [1]: 1 nM
IC50 [3]: 7 nM
clearance [4]: 45 mL/min/kg
fraction unbound [5]: 0.059
CL [6]: 763 mL/min/kg
inhibition in vivo at 3 mg/kg [7]: 92%
half-life [8]: 1.2 h
bioavailability [9]: 13%
BPR [10]: 0.13
BPR [11]: 0.1
Knockout-to-FVB ratio of unbound brain/plasma ratio [2]: 9
Activity [12]: Active
Activity [13]: 12%
Activity [14]: inactive
Activity [15]: Non-toxic
Activity [16]: Active
Activity [17]: Non-toxic
Cp [18]: 95 nM
IC50 [19]: > 10000 nM
IC50 [20]: > 10000 nM
inhibition [21]: < 50%
Activity [22]: 12%
concentration at 2 h [23]: 26 nM
concentration at 2 h [24]: 17 nM
Ki [25]: 3.5 nM

SMILES: CCCOc1cc(Cl)c(-c2c(C)nn3c(NCCNC4CCOCC4)cc(C)nc23)c(Cl)c1
Ki [1]: 8 nM
IC50 [3]: 207 nM
clearance [4]: 25 mL/min/kg
fraction unbound [5]: 0.011
CL [6]: 2273 mL/min/kg
inhibition in vivo at 3 mg/kg [7]: 0%

SMILES: Cc1cc(NCCNC2CCCC2)n2nc(C)c(-c3c(Cl)cccc3Cl)c2n1
Ki [1]: 38 nM

Continued by falling Ki [1], values first:

Ki [1]: 141 nM
Knockout-to-FVB ratio of unbound brain/plasma ratio [2]: 4
SMILES: COc1cc(Cl)c(-c2c(C)nn3c(NCC(C)(C)NC4CCOCC4)cc(C)nc23)c(Cl)c1

Ki [1]: 29 nM
SMILES: COc1ccc(CCNCCNc2cc(C)nc3c(-c4c(C)cc(C)cc4C)c(C)nn23)cc1
